Rows were chosen to be rich in hits. Some 2% of all compounds tested hit in one or more screens of this group.
Myeloid diff 2: promotes myeloid progenitor differentiation | ER-HoxA9 myeloid progenitors, lysozyme-GFP differentiation, flow cytometry | calls only at 10 µM | AID 624256 | 360,000 compounds, 1% hits;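 active = normalized GFP-positive differentiation at or above the plate's own cutoff, the solvent-only control mean plus 3 SD; inconclusive = no clear call, values can overlap the other calls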;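 note: cells exposed to compound for four days before flow analysis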
T cell HTS: modulates CD8 T cell binding to vesicles. 2C CD8+ T cell-vesicle binding, flow cytometry; hits give low values. response (vesicle binding), % at 7 µM. 330,000 compounds, 0.068% hits;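 active = response, share of CD8 T cells binding vesicles, and their 90th percentile fluorescence all below set limits, cut at about 80% in these data, passing the limit was not always enough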;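 note: values below 100% mean blocked vesicle binding to the CD8+ T cells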
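Material: 2C TCR transgenic mouse naive CD8+ T cells, MACS-purified. Also added: QL9-charged Drosophila Ld/ICAM-1/B7-1 vesicles. Timing: binding 1.5 h at 37 °C. Measured by: high-throughput flow cytometry with anti-B7-1 and anti-CD8 staining. Read-out: percent CD8+ FL2 mean versus row control. Controls: Unloaded micro-vesicles (low), QL9 vesicles with 0.7% DMSO (high).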
GAA850 FXN act: activators of GAA850 frataxin (FXN) promoter. HEK293 lucGAA850 FXN promoter luciferase reporter, 24 h; percent of 10 µM SAHA response. activation, % at 6 µM. 360,000 compounds, 0.56% hits. AID 540364;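 active = activation above the average of all compounds screened plus 3 SD, cutoff fixed separately per campaign, cut at about 7.5% in these data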;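 note: 0% = DMSO wells and 100% = 10 µM SAHA wells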
NR2E3 ag-1: human photoreceptor-specific nuclear receptor agonism. Q9Y5X4. CHO-S Gal4-NCOR/VP16-NR2E3 two-hybrid, luciferase. inhibition of corepressor binding, % at 3.98 µM. 360,000 compounds, 0.35% hits;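 active = inhibition above the mean of all tested compounds plus 3 SD, cut at about 70% in these data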;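 note: 0% = DMSO with NR2E3 transfected cells and 100% = cells lacking NR2E3 construct; higher means lower luciferase signal from less NR2E3 corepressor binding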
Target sequence (Q9Y5X4 whole entry, looked up, the tested form may be a part): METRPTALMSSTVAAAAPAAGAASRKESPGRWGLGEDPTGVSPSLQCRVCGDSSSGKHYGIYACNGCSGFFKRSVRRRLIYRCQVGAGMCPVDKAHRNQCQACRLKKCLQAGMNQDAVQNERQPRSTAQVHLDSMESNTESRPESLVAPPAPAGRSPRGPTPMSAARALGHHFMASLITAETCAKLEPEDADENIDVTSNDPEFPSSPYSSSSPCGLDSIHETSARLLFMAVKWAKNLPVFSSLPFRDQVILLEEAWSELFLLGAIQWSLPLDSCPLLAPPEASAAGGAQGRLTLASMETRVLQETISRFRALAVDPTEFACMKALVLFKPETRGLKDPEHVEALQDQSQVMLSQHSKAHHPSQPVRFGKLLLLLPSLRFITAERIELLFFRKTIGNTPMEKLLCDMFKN
NR2E3 ag-2: NR2E3 (human) agonism; Q9Y5X4; GST-NR2E3/biotin-RetCOR TR-FRET, 1536-well; inhibition of corepressor binding, % at 4.78 µM; 320,000 compounds, 0.12% hits; AID 2300;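 active = percent inhibition above the cutoff of mean plus 3 SD of all tested compounds, set per screening campaign, cut at about 20% in these data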;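 note: 0% = DMSO wells and 100% = biotin wells as full block of FRET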
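Material: NR2E3–RetCOR corepressor complex | Quantity: 1.35 nM GST-tagged NR2E3 final | Schedule: 5 h at 4 °C | Replication: Singlicate compound wells | Reagent: RetCOR corepressor, biotinylated, 7 nM | Controls: Biotin wells as high control, 0.6% DMSO wells as low control | Signal: TR-FRET, Eu(K)-anti-GST donor, streptavidin-D2 acceptor, ex 340, em 617/671 nm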
Numbers without * were called inactive; i = inactive; ? = inconclusive; . = no result given; + = active, no number.

SMILES	Myeloid diff 2	T cell HTS	GAA850 FXN act	NR2E3 ag-1	NR2E3 ag-2
CCOC(=O)[C@]12Cc3cc(Cl)ccc3[C@H]1N(C)C(=O)c1cc(OC)ccc12	+	.	.	-17	.
CC(C)(C)C(=O)N1Cc2cc(N3CCCCC3)ccc2-n2nncc2C1	i	.	.	-1	.
CC(=NCCCn1ccnc1)c1c(O)n(C2CCCCC2)c(=O)[nH]c1=O	i	150	1	12	-1
C[C@@H]1CN([C@@H](C)CO)C(=O)CCCn2nncc2CO[C@H]1CN(C)C(=O)Oc1ccccc1	i	.	0	-8	.
O=c1c2ccccc2nc(/C=C/c2ccccc2F)n1-c1ccccc1O	i	233	0	-15	-1
C[C@@H]1CN([C@H](C)CO)C(=O)c2c(c3ccccc3n2C)-c2ccccc2CO[C@H]1CN(C)Cc1ccc2c(c1)OCCN2C	i	.	1	-7	.
CCn1nc(-c2ccccc2)nc2c(=O)n(C)c(=O)nc1-2	?	433	-6	89*	41*
COc1cc2c(cc1OC)CN(c1ccc([N+](=O)[O-])c(C(F)(F)F)c1)CC2	i	547	3	-5	3
CN1C(=O)/C(=C/c2ccc(Cl)s2)C(=O)NC1=S	+	298	-1	-36	1
CCOC(=O)C1=C(N)Oc2c(c(=O)oc3ccccc23)C12C(=O)N(C)c1ccccc12 (stereo unspecified)	i	447	-2	-3	-1
COc1ccc(NC(=O)c2cn(CCC#N)nc2-c2cccc([N+](=O)[O-])c2)cc1	i	243	-1	3	-3
C[C@]12CCC3C(CC[C@H]4C[C@@H](O)CC[C@]34C)[C@H]1C=CC2=O (stereo partly specified)	i	308	9.4*	27	.
CCN1CCN(C(=O)COc2ccc3oc4c(c3c2)CCCC4)CC1	i	316	2	-36	.
CCCCCCCCn1sccc1=O	+	326	-1	23	-2
C=CCCC1(C2=CCCCC2)C(=O)NC(=O)NC1=O	i	.	-1	-7	.
Nc1ccc(CC(N)c2csc(Nc3ncccn3)n2)cc1 (stereo unspecified)	i	.	2	-33	.
O=C1NC(=S)N(c2ccc(F)cc2)C(=O)/C1=C/c1ccco1	.	271	.	.	5
O=C1CC=C2C3CC4N(CCC45c4cc(O)c(O)cc4N1C25)CC3=CCBr (stereo unspecified)	i	.	0	-24	.
CCCC1(CC(C)CC)C(=O)NC(=O)NC1=O (stereo unspecified)	i	.	0	28	.
C=CCn1cc(C=C2C(=O)NC(=O)NC2=O)c2ccccc21	+	163	2	-15	-1
COC(=O)C1=C(c2ccc(Cl)c(C(F)(F)F)c2)C[C@@H]2CC[C@H]1N2C(=O)NCCOc1ccccc1	?	192	0	14	0
COC(=O)C(O)(c1ccc(N=Cc2ccccc2O)c(C)c1)C(F)(F)F (stereo unspecified)	i	560	-2	-8	4
COC1C(O)C(C)OC(OC2C(Oc3cccc4c(O)c5c(=O)oc6ccc(C)c7c(=O)oc(c34)c5c67)OC(C)C(O)C2O)C1O (stereo unspecified)	+	.	-2	-29	.
CCN1CC=C(c2c[nH]c3ccccc23)CC1	+	279	2	-20	1
C#C[C@]1(O)CC[C@H]2[C@@H]3CCC4=Cc5nc6nc7ccccc7n6cc5C[C@]4(C)[C@H]3CC[C@@]21C	+	90	4	5	1
SMILES	Myeloid diff 2	T cell HTS	GAA850 FXN act	NR2E3 ag-1	NR2E3 ag-2
C[C@@H]1CN([C@@H](C)CO)C(=O)CCCn2nncc2CO[C@@H]1CN(C)C(=O)Oc1ccccc1	i	.	0	-5	.
CN1/C(=C\C=C2C(=O)NC(=O)NC2=O)C(C)(C)c2ccccc21	+	526	1	-11	0
Cc1cc(N(CCCl)CCCl)ccc1C=NNC(=O)Cc1cc(=O)oc2cc(O)ccc12	+	.	-3	0	.
O=C(N/N=C/c1c(O)n(Cc2ccc(F)cc2)c(=O)[nH]c1=O)c1ccccc1	i	345	3	-82	-3
CC(=O)OC1CC(OC2C(O)CC(OC3C(O)CC(OC4CCC5(C)C(CCC6C5CC(O)C5(C)C(C7=CC(=O)OC7)CCC65O)C4)OC3C)OC2C)OC(C)C1OC1OC(CO)C(O)C(O)C1O (stereo unspecified)	+	.	-14	-3	.
C[C@H](N)CN1CCc2ccc(Br)cc21	i	565	1	6	7
O=C1NC(=O)C(CCc2ccncc2)(Cc2cccc(Cl)c2Cl)C(=O)N1c1ccc(Br)cc1 (stereo unspecified)	+	302	-8	-41	0
CCCCc1ccc(C(=O)O)nc1	+	729	0	-3	0
O=C1NC(=O)N(c2ccc3c(c2)OCO3)C(=O)/C1=C/c1ccc(N2CCCC2)o1	+	182	1	-10	0
COc1cccc(C(c2nnnn2C2CCCCC2)N2CCC3(CC2)C(=O)NCN3c2ccccc2)c1OC (stereo unspecified)	i	.	.	-26	.
CC(=O)N1CCN(CC(=O)Nc2ccc(C#N)c(Cl)c2)CC1	i	505	1	-8	0
COC(=O)C1=C(c2cccc(OCc3ccccc3)c2)C[C@@H]2CC[C@H]1N2C(=O)NCc1ccc(OC)cc1	+	606	-4	-13	3
CC(C)(C)c1ccc(O)c(N=Cc2c(O)ccc3ccccc23)c1	+	364	0	-38	1
CN1CCCC1CCOC(C)(c1ccccc1)c1ccc(Cl)cc1 (stereo unspecified)	i	.	-2	-46	.
CCCCn1c(=O)c(C(=O)NCc2ccncc2)c(O)c2ccccc21	i	78*	-1	-4	0
CC1CC2(C)C(=CC1=O)CCC1C3CCC(C)(O)C3(C)CC3OC312 (stereo unspecified)	i	.	1	23	.
O=C(/C=C/c1c[nH]c2ccccc12)c1c(O)n(CCc2ccccc2)c(=O)[nH]c1=O	+	912	-2	-30	4
CC(=O)Nc1ccc(S(=O)(=O)N2Cc3ccccc3-n3nncc3C2)cc1	+	.	0	12	.
O=P(Oc1ccc(-c2ccccc2)cc1)(N1CC1)N1CC1	i	.	1	-19	.
CCOC(=O)CC(NC(=O)C(Cc1ccc(N(CCCl)CCCl)cc1)NC(C)=O)C(=O)OCC (stereo unspecified)	?	33*	-1	-37	-3
Nc1ncnc2c1ncn2[C@@H]1O[C@H](C(=O)NCCc2ccc(F)cc2)[C@@H](O)[C@H]1O	i	.	.	-3	.
Oc1c(Br)cc(Br)cc1Br	i	727	0	7	1
C#CC1(O)CCC2C3CCC4=C/C(=N/OCC(=O)NCC(=O)NC(C(=O)O)C(C)C)CC[C@]4(C)C3CC[C@@]21C (stereo partly specified)	i	154	7	12	.
CCCCCn1c(=O)c(C(=O)Nc2cc(C)ccn2)c(O)c2ccccc21	+	241	2	-28	-1
